System: MS2 coat protein
Test: apparent Kd, MS2 coat protein; higher = weaker binding; RNA-MaP array; FMN 200 µM where present
How it was run: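 Binding was read on Illumina sequencing-chip clusters where stalled E. coli RNA polymerase had transcribed each design. A titration of SNAP-549-labelled MS2 coat protein began at 0.7 or 1.5 nM and doubled to 3 µM, once without ligand and once with constant ligand, in 100 mM Tris-HCl pH 7.5, 80 mM KCl, 4 mM MgCl2, BSA, DTT, yeast tRNA and Tween-20. The apparent Kd is the median of filtered per-cluster binding-curve fits, based on green signal normalised to red-channel RNA signal and control-cluster median Fmax.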

[1] = designed as: OFF switch for flavin mononucleotide, no ligand
[2] = ligand present: flavin mononucleotide, designed as: OFF switch for flavin mononucleotide
[3] = designed as: ON switch for flavin mononucleotide, no ligand
[4] = ligand present: flavin mononucleotide, designed as: ON switch for flavin mononucleotide

| Sequence | apparent Kd [1] | apparent Kd [2] | apparent Kd [3] | apparent Kd [4] |
| --- | --- | --- | --- | --- |
| UUACUACAUGAGGAUCACCCAUGUCAGGAUAUUGUAUAUGCCUUGGAAUACGUGUUUACAAGAAGGGACUAUAU | 24.1 nM | 25.4 nM | – | – |
| GUGUACGGAGGAUAUAUAUGGGCAGGCUGACCUGCAGCUUCACAUGAGGAUCACCCAUGUAGAAGGCUGUACAC | 41.9 nM | 224 nM | – | – |
| CGUUUAUAUCGAGGAUAUAAGUCUAGGACAUGAGGAUCACCCAUGUAUGUCUUAGAAGGCGAUAUAAACAGCCUGUUACAGGCA | – | – | 35.3 nM | 6.96 nM |
| AGAUCGACUGUGAGGAUAUUGACCGGACGACCCAUCGAGAAGGCACAUGAGGAUCACCCAUGUGAGUCGGUUUA | 15.5 nM | 17 nM | – | – |
| GUAGCUACAUGAGGAUCACCCAUGUAGGAUAUCGCUAUUGUAAUCAUGAAACAUGAUUACAAUAGCGAGAAGGACGUUAGCUAC | 6.31 nM | 7.31 nM | – | – |
| AGUUAGAUAGCGAUAUGAUCGAGAGAUCAUGUCGCUAAAUUUAGAAGGACAUGAGGAUCACCCAUGUAGGAUAUGGGAGUAGAA | – | – | 143 nM | 59.3 nM |
| CCGGGCUAGGAGAAGGGCUAGAGUGUGAUAUAUUUGCCCGCGAGCACAUGAGGAUCACCCAUGUAGCAGGAUAUCCAAGCCGGU | 7.25 nM | 21.2 nM | – | – |
| CCUCUACAUGAGGAUCACCCAUGUGAGGAUAUGCGAGGCGCGCCCGAUAGGCGCGCCGGUAGAAGGCAUGUGGU | 23.5 nM | 50.5 nM | – | – |
| CGUAUGUCAGGAUAUGCGUAAGCCGGUCAGGGCGAGCGGCAGCAGAAGGGACAUGAGGAUCACCCAUGUUCGGG | 64.6 nM | 47.8 nM | – | – |
| CUGCGGUAGGAGAAGGACGGCGGGUUCUUUUCGUACAUGAGGAUCACCCAUGUAGGAUAUCCUACCUCAGGCGGCCUACUACAG | 5.89 nM | 7.42 nM | – | – |
| UAAUUGUGAGGAUAUUCGUUUUUCUCGGAGACGAGAAGAACGGAGAAGGCACAUGAGGAUCACCCAUGUUCCUU | 18 nM | 91.7 nM | – | – |
| GGUUGGCGAGGAUAUACAUGAGGAUCACCCAUGUGGUCCUGUGGCAAAAAAAACCUUUGUAGAAGGCGCGGGUC | 354 nM | 285 nM | – | – |
| AUAUAACAUGAGGAUCACCCAUGUCAGGAUAUCGAACCCAACACAACCAAAAUGUCGGCGAGAAGGGACAAAAA | 35.4 nM | 32.7 nM | – | – |
| ACAUGAUAUGUAGGAUAUCACUACUUGUGUUAUAAAAUUGUAAUUUAGGAUUGAGAAGGACAUUUACAUGAGGAUCACCCAUGU | 14.7 nM | 11.6 nM | – | – |
| CGAUCCCUGUAGAAGGGAGCACCGCAAAACGUGAACCGGUCGCACCGGUGCUUAGGAUAUACAUGAGGAUCACCCAUGUAAAGG | 15.3 nM | 20.2 nM | – | – |
| UCUACGUAAAUUCAUCAAUACAGAAAGGAUAUGAAAUACAUGAGGAUCACCCAUGUGCAUGGGAAUUAGAAGGUUCAAUUAACU | 202 nM | 104 nM | – | – |
| GGCGAACAGGCUAACAUGAGGAUCACCCAUGUGGACUCAUGCGAGGAUAUCGGGAAGGAGGAUUCCGAGAAGGUGCGGUGAGCC | – | – | 788 nM | 304 nM |
| UCUGCCGCCGUGAGGAUAUGCCCGCGCGCCCGCGGGCAGAAGGCACAUGAGGAUCACCCAUGUCCCGCGGUUUU | 16.3 nM | 37.3 nM | – | – |
| GUCGUGUGAGGAUAUGGUUCGUCGCAGUGGCGGUCGGCGACCUAGAAGGCACAUGAGGAUCACCCAUGUAUGUG | 122 nM | 84 nM | – | – |
| AGAGUUUCGUUGUGACCCAUUCACAUGAGGAUCACCCAUGUAGAGGAUAUAAGUCACCACGGUACUUAGAAGGCUGCAGGUGUG | 6.83 nM | 12.5 nM | – | – |
| ACACAACAUGAGGAUCACCCAUGUCAGGAUAUGCAGAACAAGAACAAGACAAGACAGAGCAGAAGGGACAACAC | 39.4 nM | 35.6 nM | – | – |
| AAUGAAUUCGAGAAGGGAGAUGUGGCACUUGUUUCGAAGUUGUGAUCACUCAGGAUAUCGAAACAUGAGGAUCACCCAUGUAAA | – | – | 273 nM | 17.5 nM |
| GUAAAGUGAGGAUAUGGUAAAUUAAUUAUUAAUUAAUUAAUCCAGAAGGCACAUGAGGAUCACCCAUGUAUAUG | 38.2 nM | 61.3 nM | – | – |
| GACCCAAAUGAGAAGGUGUGUAUAAAUUAUGUACAAGGAUAUCGGUCGAGCGUGUUGACAUGAGGAUCACCCAUGUUGUGGGUU | – | – | 139 nM | 56.2 nM |
| GGCAUAAUGUAGGAUAUCGUAUUGGAAACAAUACGAGAAGGGCAAACAUGAGGAUCACCCAUGUUCCUUAAGCC | 18.5 nM | 19 nM | – | – |
| CCUCUACAUGAGGAUCACCCAUGUGAGGAUAUCUCGGAGCAGCCAAUUAAAGCGCUCCAGAGAAGGCACGUGUA | 17.9 nM | 25.2 nM | – | – |
| ACAUAUAUUCGAGGAUAUCGGUGAUAAAUUUUACGAGAAGGCGAUAAAAGAUAUAAUCUUAUAGACAUGAGGAUCACCCAUGUA | – | – | 27.3 nM | 27.1 nM |
| CAUUAAUUCAUUAUAUUAAUUUUACAGGAUAUGUAACAUGAGGAUCACCCAUGUAUUCUAGGUUAACAGAAGGGUAUUGCUUGU | 24.5 nM | 21.3 nM | – | – |

| Sequence | apparent Kd [1] | apparent Kd [2] | apparent Kd [3] | apparent Kd [4] |
| --- | --- | --- | --- | --- |
| GCGAAGAACGAGAAGGCCACUACAUGAGGAUCACCCAUGUCGUGGAGUAUUGGAGGAUAUCGAUCGGCGUCUCAUGAGGACAUA | 5.73 nM | 5.61 nM | – | – |
| GCAUACAUUCGAGGAUAUCGGUGAACAAAUUAACGAGAAGGCGAUAUAAUGUUUAAUCUUAUAAACAUGAGGAUCACCCAUGUA | – | – | 76.9 nM | 31.2 nM |
| UCAUAAAUUCGAGGAUAUCGGUGAUAAAGAAGACGAGAAGGCGAUUAGAGAGAGAUGGUUAUAGACAUGAGGAUCACCCAUGUU | – | – | 33.9 nM | 24.1 nM |
| GCGUAAUAGGUGUAGCUAGUCAUUCAAGAAGGGUGGAGAACAUGAGGAUCACCCAUGUGGUUUAUACAGGAUAUUGAUAUACGC | – | – | 258 nM | 51.2 nM |
| GUGGAGUACGUAGGAUAUGUAGGAUAUUCCUACAUGAGGAUCACCCAUGUUAGCAUGGAAGAAGGACAGAAGGACGUGCUCCAG | – | – | 1180 nM | 15 nM |
| GAGCUCGAUGAGAAGGGUUACAUGAGGAUCACCCAUGUCGACCUUGGCGUAACAGGAUAUCAUCGGGCUCAGUGCGUUGACACA | 29.2 nM | 171 nM | – | – |
| GUAGCUAUCGGAGGAUAUGGGUUGCGGAAACGCACAUGAGGAUCACCCAUGUAAAUAAAUAAUUCCUAGAAGGCCGAUAGCUAC | – | – | 21 nM | 15 nM |
| UGGUACUAGGGAGGAUAUUGGAAGAUACAUGAGGAUCACCCAUGUUUAAGAAUGCCGAGAGGCAACUAGAAGGCCCUAGUACCU | – | – | 8.37 nM | 5.09 nM |
| GUAGCUAUCGGAGGAUAUUCAUACCGGAAACGGACAUGAGGAUCACCCAUGUGGCGAAAGCCUUGGGAGAAGGUCGAUAGCUAC | – | – | 308 nM | 10.5 nM |
| GGAUAUAUUACAUGAGGAUCACCCAUGUCAGAACGGGUAAUCAGAAGGUACUAUUAGAGAAAGAGUAAGGAUAUGAUUAUAUCC | – | – | 801 nM | 165 nM |
| GGAAUACAUGAGGAUCACCCAUGUAAGGAUAUGCUGAUUAACACGGAAUAAUUAUGCAGCAGAAGGUACAAAGG | 113 nM | 91.1 nM | – | – |
| GAAUUCGCAUGAGGAUAUGCACUCAUUUCAUGUGCAGAAGGUAUAUCAUUAGACAUGAGGAUCACCCAUGUAUUGGUCAUUAAC | – | – | 15.2 nM | 14 nM |
| CGUUGAUGAGGAUAUCGAUGUUAGUACAUGAGGAUCACCCAUGUUAUCCAAGUGUCGGAUCGAGAAGGUAUUGGAC | 320 nM | 306 nM | – | – |
| ACAUUUAAUACAGGAUAUGUUAGUAUACAGUAGAUUGGUUAUUACACAACAACAGAAGGGUAGUACAUGAGGAUCACCCAUGUA | – | – | 15.6 nM | 12.1 nM |
| AAGAAAGAAACAUAGGAUAUCAAGGAUAUAACAUGAGGAUCACCCAUGUAAAUACGAAAGUAUAAUGAGAAGGAUGGAUGAUCUUC | – | – | 86.1 nM | 122 nM |
| AAAUCCAACGAAGGAUAUACAAACAUGAGGAUCACCCAUGUGUCUUUCGUGUAACUGGAAUUCGGGUAGAAGGUCGUUGACAUA | 11.8 nM | 17.6 nM | – | – |
| AAGAGCGAUUCUCCCUUCCUACAUGAGGAUCACCCAUGUACGAGAAGGCGCCGUGGAUACCACGGUGAGGAUAUCGUGCGUUAC | 4.55 nM | 5.13 nM | – | – |
| AAAAAACAUGAGGAUCACCCAUGUGAGGAUAUCCAAAAGUUAAAGAAAAAGACGAAAAGGAGAAGGCGCAAAAA | 109 nM | 82 nM | – | – |
| GCGUACAUAUCAGGAUAUCAUAUAAUUGUUUAACUCAGUGUAUACAUGAGGAUCACCCAUGUUCUUGAGAAGGGAUAUGUACGC | 9.08 nM | 9.76 nM | – | – |
| ACAUGAGGAUCACCCAUGUAUACAUAGGAUAUUGGUGAUCAGGGAUGUUUUACAGGAUAUGUCUGCGAGAAGGAUGCAAGUAGU | – | – | 238 nM | 48.3 nM |
| AGCUGACGAGGAUAUACAUGAGGAUCACCCAUGUUGGUUCAGCGACGAUAGUCGCAAUGUAGAAGGUGUCAGCU | 126 nM | 664 nM | – | – |
| UUUUAACAUGAGGAUCACCCAUGUGAGGAUAUCGAAAUUUAUAUUAAUAUUUAUAUAACGAGAAGGCACAUUUU | 68.4 nM | 90.1 nM | – | – |
| UGUCAAGCAGGAUAUGCACGUAAUAACAUGAGGAUCACCCAUGUGACCGAUUUAUAUUCUGCAGAAGGGCUUGGUU | 37.8 nM | 140 nM | – | – |
| CGGUGGUCAGGAUAUACGAACAUGUCGCCAGAUGUCAUGGUACAUGAGGAUCACCCAUGUAGAAGGGAGUAGGU | 181 nM | 171 nM | – | – |
| AUACCACGAGGAUAUCGUCUAUAAUACAUGAGGAUCACCCAUGUUAUAUCUGUAAUGUUUCGAGAAGGCGUGUUUU | 17.5 nM | 14.2 nM | – | – |
| GGAAUAAAUGCAGGAUAUACGUGGAAAGCCUUCAACAUGAGGAUCACCCAUGUAGAAGGGCAUCUCCCGACCGAAUCGGAUCUC | 5.72 nM | 6.25 nM | – | – |
| CUCUUUGUUGAGGAUAUGCACCAGCUCACUGACGCAGAAGGCGACACAUGAGGAUCACCCAUGUCAGUUCGCGU | 17.4 nM | 21.5 nM | – | – |

Reference: the EternaBench riboswitch data
